Bioassay records (PubChem)
This is one part of a sample in which hits are shown more often than they occur.
CHOP UPR activ: apoptotic UPR (CHOP) activation; CHO-CHOP luciferase reporter, luminescence; percent of tunicamycin response over DMSO baseline; activation, % at 10 µM; actives 0.34% (n = 330,000);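 active means at 10 µM dose, activation of 40% or more, normalized to positive control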
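System: CHO CHOP reporter cells. Amount: 500 cells per well. Buffer or medium: F12 medium, 10% FBS. Compound dosing: one dose, 10 µM in 0.5% DMSO. Incubation: 6 h compound exposure at 37 °C after overnight seeding. Technique: Steady-Glo luciferase luminescence. Benchmarks: tunicamycin and DMSO controls.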
XBP1 UPR activ: activators of adaptive arm of unfolded protein response (XBP1); CHO-XBP1 luciferase reporter, IRE1-XBP1 UPR activation, luminescence; percent of tunicamycin response, DMSO as zero; AID 463104; activation, % at 20 µM; actives 0.33% (n = 330,000);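 active means versus positive control, 20 µM dose yields 30% or more activation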
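Assay system: IRE1-XBP1 luciferase reporter CHO line. Input: 1000 cells/well. Buffer or medium: F12 with 10% serum. Doses: 20 µM, 1% DMSO. Times: overnight seeding at 37 °C, 6 h compound treatment at 37 °C. Technique: Steady-Glo luciferase glow luminescence, 10 min after reagent addition.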
CHOP inhibitor: inhibitors of CHOP induction in ER stress response; inhibition, % at 10 µM; AID 2732; actives 3.8% (n = 220,000); CHO-K1 CHOP-promoter luciferase, tunicamycin-induced, 15-18 h;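 active means compounds that reduced the stress-induced luciferase reporter signal by more than about 70% of percent inhibition, limit read from the data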
B2AR ag: human beta-2 adrenergic receptor agonism by FAP; P07550; AID 504454; response, % (test concentration not listed); actives 0.43% (n = 340,000); Am2.2-beta2AR cells, FAP receptor internalization, flow cytometry;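 active means response above a set limit, near 3 SD of response in nonfluorescent compounds, cut at about 42% in these data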
VLA-4 inh: inhibition in a human VLA-4 binding assay. P13612. VLA-4 expressing cells, ligand binding flow cytometry. inhibition, % (about 7 µM as worked out from the volumes in the protocol). actives 0.2% (n = 330,000). AID 2557; in the data active means inhibition above about 50%
Target sequence (P13612 whole entry, looked up): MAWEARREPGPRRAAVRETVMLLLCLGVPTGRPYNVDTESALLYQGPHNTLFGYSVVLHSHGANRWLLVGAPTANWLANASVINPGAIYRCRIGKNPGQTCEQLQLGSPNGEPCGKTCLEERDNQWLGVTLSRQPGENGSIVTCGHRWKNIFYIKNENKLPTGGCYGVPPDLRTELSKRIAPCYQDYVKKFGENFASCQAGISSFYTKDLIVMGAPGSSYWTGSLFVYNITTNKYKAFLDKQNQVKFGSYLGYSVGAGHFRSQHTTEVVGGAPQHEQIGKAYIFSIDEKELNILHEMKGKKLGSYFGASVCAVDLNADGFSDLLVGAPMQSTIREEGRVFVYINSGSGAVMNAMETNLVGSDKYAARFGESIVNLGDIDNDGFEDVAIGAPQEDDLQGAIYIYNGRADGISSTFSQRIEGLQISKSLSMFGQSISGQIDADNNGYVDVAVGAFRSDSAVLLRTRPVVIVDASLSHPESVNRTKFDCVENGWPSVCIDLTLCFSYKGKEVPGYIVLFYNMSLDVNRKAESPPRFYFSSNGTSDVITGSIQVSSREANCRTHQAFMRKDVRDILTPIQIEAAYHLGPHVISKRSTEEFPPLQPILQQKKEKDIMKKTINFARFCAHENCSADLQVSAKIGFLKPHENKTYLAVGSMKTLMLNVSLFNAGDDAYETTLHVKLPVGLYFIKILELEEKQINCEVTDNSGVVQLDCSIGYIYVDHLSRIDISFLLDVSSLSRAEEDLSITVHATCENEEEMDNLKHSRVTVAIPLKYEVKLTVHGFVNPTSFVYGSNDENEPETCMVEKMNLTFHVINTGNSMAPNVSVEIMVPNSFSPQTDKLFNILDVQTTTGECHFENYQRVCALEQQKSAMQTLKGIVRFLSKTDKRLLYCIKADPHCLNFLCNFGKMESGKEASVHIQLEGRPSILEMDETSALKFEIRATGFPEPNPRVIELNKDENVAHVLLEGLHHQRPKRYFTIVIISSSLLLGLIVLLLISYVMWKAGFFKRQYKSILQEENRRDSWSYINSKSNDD
UPR XBP1 confirm: confirmation of adaptive unfolded protein response (XBP1) activators; shares compounds with XBP1 UPR activ; CHO-XBP1 IRE1-XBP1 luciferase reporter, luminescence; activation, % at 20 µM; actives 63% (n = 1,000); AID 485299;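 active means reporter signal at least 30% of the positive control's activation in two or more of four replicate wells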
Large screens that a line does not name were inactive (follow-up assays come after a bar, where shown).

COc1ccc(-c2cc(-c3ccc(OC)cc3)nc(-c3ccc4c(c3)NC(=O)CO4)c2)cc1	XBP1 UPR activ 38 | UPR XBP1 confirm inactive
OCC[C@@H]1C[C@@H](O)[C@H](O)[C@]2(CCc3ccccc3CO2)O1	none (no result: CHOP inhibitor)
COc1cc(C)ccc1OCCCOc1ccccc1Cl	none
COc1ccc(CC2C(=O)NC(C)C(=O)N(C)C3Cc4ccc(cc4)Oc4cc(ccc4O)CC(C(=O)NC(C)C(=O)NC(C)C(=O)N2C)N(C)C3=O)cc1 (stereo not drawn)	none (no result: CHOP UPR activ, XBP1 UPR activ, CHOP inhibitor, VLA-4 inh)
Cc1ccc(-c2cc(C(F)F)nc3sc4c(=O)[nH]cnc4c23)cc1	XBP1 UPR activ 44 (no result: CHOP inhibitor) | UPR XBP1 confirm inactive
CC(Oc1cc2oc(=O)c3c(c2cc1Cl)CCC3)C(=O)NCc1ccccn1 (stereo not drawn)	none (no result: CHOP inhibitor)
CC(=O)Nc1ccc(S(=O)(=O)N2CCCC3CCCCC32)cc1 (stereo not drawn)	none (no result: CHOP inhibitor)
O=C(NCCCn1ccnc1)c1nn2c(C(F)(F)F)cc(-c3ccc(Br)cc3)nc2c1Cl	XBP1 UPR activ 37 | UPR XBP1 confirm 94
Cc1c(O)cc2c(c1O)C(=O)CC(c1ccccc1)O2 (stereo not drawn)	XBP1 UPR activ 121.2 | UPR XBP1 confirm 172.9
CC(C)(C)SCCNS(=O)(=O)c1ccc(Cl)cc1	none
CC(=O)CSc1nc2cc3c(cc2cc1C#N)OCCO3	none
COc1ccc(-c2c(-c3cc(OC)cc(OC)c3)n(C)c3ccc(-c4cnc(N)nc4)cc23)cc1	XBP1 UPR activ 189 (no result: CHOP inhibitor) | UPR XBP1 confirm 132
CC1=CC(C)[C@H](/C=N/n2c(=O)[nH]c3c([nH]c4ccc(Br)cc43)c2=O)C(C)C1 (stereo partly drawn)	XBP1 UPR activ 80 | UPR XBP1 confirm 100
CCC(=O)N1CCN=C1SCc1cccc(C(F)(F)F)c1	none (no result: CHOP inhibitor)
COc1ccc(/C=C/C(=O)Nc2ccccc2C(=O)O)cc1	none
CCN1CCN(CCCNC(=O)c2ccc(CS(=O)c3ccc(Br)cc3)o2)CC1 (stereo not drawn)	none (no result: CHOP inhibitor)
Cc1cccc2sc(NC(=O)c3ccc(Cl)s3)nc12	none
O=C(CCCc1c[nH]c2ccccc12)NCC1COc2ccccc2O1 (stereo not drawn)	none
Cc1cnc(Nc2nc3ccccc3o2)nc1C(=O)Nc1cccc(C(F)(F)F)c1	XBP1 UPR activ 45, CHOP inhibitor 91 | UPR XBP1 confirm inactive
Nc1nc(NCC2CCCO2)nc(Nc2cccc(Cl)c2)c1[N+](=O)[O-] (stereo not drawn)	XBP1 UPR activ 35.7 | UPR XBP1 confirm inactive
CCOC(=O)c1nnn2c1nc(Nc1cccc(C(F)(F)F)c1)c1ccccc12	XBP1 UPR activ 70.1 | UPR XBP1 confirm 40.7
COc1ccc(NC(=O)COC(=O)CCCOc2ccc(Cl)cc2Cl)cc1	XBP1 UPR activ 75 | UPR XBP1 confirm inactive
COc1cc(-c2ccc3oc(-c4ccsc4)cc3c2)cc(OC)c1OC	XBP1 UPR activ 61 (no result: CHOP inhibitor) | UPR XBP1 confirm 32
Cc1ccccc1Nc1nc(N)nc(CSc2nnnn2-c2ccccc2)n1	none
COc1ccc(N2C(=O)CC(c3ccccc3)C2=O)cc1 (stereo not drawn)	none
COc1ccc(S(=O)(=O)N2CCN(Cc3cccc(OC)c3OC)CC2)cc1	none (no result: CHOP inhibitor)
CC1(C)Cc2c(c(N3CCOCC3)nc3sc4c(NCC5CCCO5)nnnc4c23)CS1 (stereo not drawn)	XBP1 UPR activ 33 | UPR XBP1 confirm inactive
COc1ccccc1Cn1c(=S)[nH]c2cc(C(=O)NCC3CCCO3)ccc2c1=O (stereo not drawn)	none
CCn1nc(C)c(CNC(=O)C2CCC(=O)N(Cc3ccc(Cl)cc3)C2)c1C (stereo not drawn)	none (no result: CHOP inhibitor)
CCCc1ccc(S(=O)(=O)NCCc2ccncc2)cc1	none
CCS(=O)(=O)c1ncc(Cl)c(C(=O)Nc2ccc(C)cc2)n1	none (no result: CHOP inhibitor)
Cc1cc(C)n2nc(C(=O)OCC(=O)Nc3ccc(C)c(S(=O)(=O)N(C)C)c3)nc2n1	none (no result: CHOP inhibitor)
CN(C)C(=O)[C@H]1C[C@H]1[C@@H](O)[C@H](CO)NC(=O)[C@H](Cc1ccccc1)NC(=O)OC(C)(C)C	none (no result: CHOP inhibitor)
COc1ccc(-c2nc(SCc3ccccc3)n(C(=O)c3ccco3)n2)cc1	none
COc1ccc2c(c1)[nH]c1c(=O)n(/N=C/C3C(C)C=C(C)CC3C)c(=O)[nH]c12 (stereo not drawn)	XBP1 UPR activ 56 | UPR XBP1 confirm 86
O=C(CCN=C1NS(=O)(=O)c2ccccc21)Nc1ccc(Cl)cc1F	none (no result: CHOP inhibitor)
COC(=O)c1sc(-c2ccccc2)cc1NC(=O)c1ccc(F)cc1	XBP1 UPR activ 61.3 | UPR XBP1 confirm inactive
O=C(Nc1nc(-c2cccnc2)cs1)c1cccc([N+](=O)[O-])c1	XBP1 UPR activ 31.3, CHOP inhibitor 88.0 | UPR XBP1 confirm inactive
